# In ChEMBL document CHEMBL1287642, “Synthesis, antiviral activity and cytotoxicity evaluation of Schiff bases of some 2-phenyl quinazoline-4(3)H-ones” (Eur J Med Chem, 2010):
# Columns and labels:
# Human respirovirus 3 = assay: Antiviral activity against Para influenza-3 virus infected in african green monkey Vero cells assessed as protection against virus-induced cytopathogenicity after 2 days; format: functional, organism-based; details: Human respirovirus 3, Vero, 48 h
# [1] = Cytotoxicity against african green monkey Vero cells assessed as minimum concentration required to cause microscopically detectable alteration after 2 days; format: cell-based; details: chlorocebus sabaeus, read-out: Activity
# Human alphaherpesvirus 1 [2] = assay: Antiviral activity against Herpes simplex virus-1 KOS infected in human HEL cells assessed as protection against virus-induced cytopathogenicity after 2 days; format: functional, organism-based; details: Human alphaherpesvirus 1, KOS, 48 h
# [3] = test system: Respiratory syncytial virus; assay: Antiviral activity against Respiratory syncytial virus infected in human HeLa cells assessed as protection against virus-induced cytopathogenicity after 2 days; format: functional, organism-based; details: 48 h
# Sindbis virus = assay: Antiviral activity against Sindbis virus infected in african green monkey Vero cells assessed as protection against virus-induced cytopathogenicity after 2 days; format: functional, organism-based; details: 48 h
# Influenza A virus [4] = assay: Antiviral activity against influenza A virus H1N1 infected in MDCK cells assessed as protection against virus-induced cytopathogenicity at 100 ug/ml after 2 days; format: functional, organism-based
# Procedure, shortened: (§1)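 Infected MDCK cells were treated. […] N.A. means not active at the highest concentration tested or at a subtoxic concentration.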
# Influenza A virus [5] = assay: Antiviral activity against Influenza A virus H3N2 infected in MDCK cells assessed as protection against virus-induced cytopathogenicity at 100 ug/ml after 2 days; format: functional, organism-based; procedure, shortened: as §1
# Felid alphaherpesvirus 1 = assay: Antiviral activity against Feline herpes virus infected in cat CRFK cells assessed as protection against virus-induced cytopathogenicity after 2 days by MTS assay; format: functional, organism-based; details: Felid alphaherpesvirus 1, CRFK, 48 h
# Influenza A virus [6] = assay: Antiviral activity against influenza A virus H1N1 infected in MDCK cells assessed as cell viability at 100 ug/ml after 2 days by MTS assay; format: functional, organism-based
# Influenza B virus [7] = assay: Antiviral activity against influenza B virus infected in MDCK cells assessed as protection against virus-induced cytopathogenicity at 100 ug/ml after 2 days; format: functional, organism-based; procedure, shortened: as §1
# Influenza A virus [8] = assay: Antiviral activity against Influenza A virus H3N2 infected in MDCK cells assessed as cell viability at 100 ug/ml after 2 days by MTS assay; format: functional, organism-based
# [9] = Selectivity index, ratio of minimum concentration required to cause microscopically detectable alteration in human HEL cells to EC50 for Herpes simplex virus-2 G; format: toxicity, cell-based; details: read-out: Selectivity Index
# Procedure, shortened: (§2)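 Cytotoxicity was taken as the concentration causing a microscopically detectable change in normal cell morphology (Vero or HEL). […] The selectivity index is the first divided by the second.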
# Punta Toro virus = assay: Antiviral activity against Punta Toro virus infected in african green monkey Vero cells assessed as protection against virus-induced cytopathogenicity after 2 days; format: functional, organism-based; details: 48 h
# [10] = test system: Vesicular stomatitis virus; assay: Antiviral activity against Vesicular stomatitis virus infected in human HEL cells assessed as protection against virus-induced cytopathogenicity after 2 days; format: functional, organism-based; details: 48 h
# [11] = test system: Feline infectious peritonitis virus; assay: Antiviral activity against Feline coronavirus FIPV infected in cat CRFK cells assessed as protection against virus-induced cytopathogenicity after 2 days by MTS assay; format: functional, cell-based; details: Alphacoronavirus 1, CRFK, 48 h
# Coxsackievirus B4 [12] = assay: Antiviral activity against Coxsackie virus B4 infected in african green monkey Vero cells assessed as protection against virus-induced cytopathogenicity after 2 days; format: functional, organism-based; details: Enterovirus B, 48 h
# [13] = test system: Vesicular stomatitis virus; assay: Antiviral activity against Vesicular stomatitis virus infected in human HeLa cells assessed as protection against virus-induced cytopathogenicity after 2 days; format: functional, organism-based; details: 48 h
# [14] = test system: Mammalian orthoreovirus 1; assay: Antiviral activity against Reovirus-1 infected in african green monkey Vero cells assessed as protection against virus-induced cytopathogenicity after 2 days; format: functional, organism-based; details: Mammalian orthoreovirus 1, Vero, 48 h
# [15] = Selectivity index, ratio of minimum concentration required to cause microscopically detectable alteration in human HEL cells to EC50 for acyclovir-resistant TK deficient Vaccina virus; format: toxicity, cell-based; details: read-out: Selectivity Index; procedure, shortened: as §2
# Coxsackievirus B4 [16] = assay: Antiviral activity against Coxsackie virus B4 infected in human HeLa cells assessed as protection against virus-induced cytopathogenicity after 2 days; format: functional, organism-based; details: Enterovirus B, 48 h
# [17] = Cytotoxicity against human HeLa cells assessed as minimum concentration required to cause microscopically detectable alteration after 2 days; format: cell-based; details: read-out: Activity
# [18] = Cytotoxicity against cat CRFK cells by MTS assay; format: cell-based, Felis catus; details: crfk
# Procedure, shortened: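 In uninfected CRFK cells, the 50% cytotoxic concentration was derived from cell viability measured by the colorimetric formazan-based MTS assay.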
# [19] = Selectivity index, ratio of minimum concentration required to cause microscopically detectable alteration in human HEL cells to EC50 for acyclovir-resistant TK deficient Herpes simplex virus-1 KOS; format: toxicity, cell-based; details: read-out: Selectivity Index; procedure, shortened: as §2
# [20] = Cytotoxicity against MDCK cells assessed as minimum concentration required to cause microscopically detectable alteration after 2 days; format: cell-based, Canis lupus familiaris; details: dog, read-out: Activity
# MDCK = assay: Cytotoxicity against MDCK cells by MTS assay; format: cell-based, Canis lupus familiaris; details: dog, mdck
# Procedure, shortened: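 In Madin Darby canine kidney cells, the 50% cytotoxic concentration was derived from cell viability measured by the colorimetric formazan-based MTS assay.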
# Human alphaherpesvirus 2 = assay: Antiviral activity against Herpes simplex virus-2 G infected in human HEL cells assessed as protection against virus-induced cytopathogenicity after 2 days; format: functional, organism-based; details: Human alphaherpesvirus 2, strain G, 48 h
# Human alphaherpesvirus 1 [21] = assay: Antiviral activity against acyclovir-resistant TK deficient Herpes simplex virus-1 KOS infected in human HEL cells assessed as protection against virus-induced cytopathogenicity after 2 days; format: functional, organism-based; details: Human alphaherpesvirus 1, KOS, 48 h
# [22] = Selectivity index, ratio of minimum concentration required to cause microscopically detectable alteration in human HEL cells to EC50 for Herpes simplex virus-1 KOS; format: toxicity, cell-based; details: read-out: Selectivity Index; procedure, shortened: as §2
# Influenza B virus [23] = assay: Antiviral activity against influenza B virus infected in MDCK cells assessed as cell viability at 100 ug/ml after 2 days by MTS assay; format: functional, organism-based
# [24] = Cytotoxicity against human HEL cells assessed as minimum concentration required to cause microscopically detectable alteration after 2 days; format: cell-based; details: read-out: Activity
# Influenza B virus [25] = assay: Antiviral activity against influenza B virus infected in MDCK cells assessed as cell viability after 2 days by MTS assay; format: functional, organism-based
# Influenza B virus [26] = assay: Antiviral activity against influenza B virus infected in MDCK cells assessed as protection against virus-induced cytopathogenicity after 2 days; format: functional, organism-based; procedure, shortened: as §1
SMILES,EC50 (Human respirovirus 3) [µg/mL],MCC at 48 h [1] [µg/mL],EC50 (Human alphaherpesvirus 1 [2]) [µg/mL],EC50 [3] [µg/mL],EC50 (Sindbis virus) [µg/mL],EC50 (Influenza A virus [4]),EC50 (Influenza A virus [5]),EC50 (Felid alphaherpesvirus 1) [µg/mL],EC50 (Influenza A virus [6]),EC50 (Influenza B virus [7]),EC50 (Influenza A virus [8]),EC50 (Punta Toro virus) [µg/mL],EC50 [10] [µg/mL],EC50 [11] [µg/mL],EC50 (Coxsackievirus B4 [12]) [µg/mL],EC50 [13] [µg/mL],EC50 [14] [µg/mL],EC50 (Coxsackievirus B4 [16]) [µg/mL],MCC at 48 h [20] [µg/mL],CC50 (MDCK) [µg/mL],also measured
COc1ccc(/C=N/n2c(-c3ccccc3)nc3ccccc3c2=O)cc1,> 20,100,9,> 4,> 20,Not Active,Not Active,> 4,Not Active,Not Active,Not Active,> 20,> 100,> 4,> 20,> 4,> 20,> 4,20,8.2,selectivity ratio [9]: 13; selectivity ratio [15]: 11; MCC at 48 h [17]: 20 µg/mL; CC50 [18]: 13.7 µg/mL; selectivity ratio [19]: 11; EC50 (Human alphaherpesvirus 2): 8 µg/mL; EC50 (Human alphaherpesvirus 1 [21]): 9 µg/mL; selectivity ratio [22]: 11; EC50 (Influenza B virus [23]): Not Active; MCC at 48 h [24]: > 100 µg/mL
O=c1c2ccccc2nc(-c2ccccc2)n1/N=C/c1ccccc1,> 4,20,7,> 4,> 4,Not Active,Not Active,> 0.8,Not Active,Not Active,Not Active,> 4,> 100,> 0.8,> 4,> 4,> 4,> 4,20,15,selectivity ratio [9]: 11; selectivity ratio [15]: 11; MCC at 48 h [17]: 20 µg/mL; CC50 [18]: 3.7 µg/mL; selectivity ratio [19]: 11; EC50 (Human alphaherpesvirus 2): 9 µg/mL; EC50 (Human alphaherpesvirus 1 [21]): 9 µg/mL; selectivity ratio [22]: 14; EC50 (Influenza B virus [23]): Not Active; MCC at 48 h [24]: > 100 µg/mL
O=c1c2ccccc2nc(-c2ccccc2)n1/N=C/c1ccc(Cl)cc1,> 4,20,> 20,> 4,> 4,Not Active,Not Active,> 20,Not Active,Not Active,Not Active,> 4,> 20,> 20,> 4,> 4,> 4,> 4,20,76.4,MCC at 48 h [17]: 20 µg/mL; CC50 [18]: 42.2 µg/mL; EC50 (Human alphaherpesvirus 2): > 20 µg/mL; EC50 (Human alphaherpesvirus 1 [21]): > 20 µg/mL; EC50 (Influenza B virus [23]): Not Active; MCC at 48 h [24]: 100 µg/mL
CC(N)C12CC3CC(CC(C3)C1)C2 (stereo not given) [RIMANTADINE],,,,,,,,,,,,,,,,,,,1000,472,EC50 (Influenza B virus [25]): Not Active; EC50 (Influenza B virus [26]): Not Active
